Sampled rows, rich in hits. Any-hit rate of the full collection: about 3.7%.
KCNQ1 act: potentiators or activators of human KCNQ1 potassium channel | P51787 | CHO-K1 KCNQ1, thallium flux FluxOR fluorescence; hits give high values | B-score at 10 µM | hit rate 0.35% among 310,000 | AID 2648;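 active = fluorescence ratio B-score, a plate-corrected score, at least three library SD, with initial intensity B-score within 5 SD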
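Schedule – 37 °C overnight plating, 90-min dark dye load, 20-min compound pretreatment · System – stable KCNQ1 CHO-K1 line · Probe or stimulus – thallium- and potassium-containing depolarizing buffer · Measured by – kinetic FluxOR fluorescence, 10 s baseline plus 110 s post-stimulus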
KCNK9 inh: inhibitors of human KCNK9 two-pore domain potassium channel. AID 488922. B-score at 10 µM. Q9NPC2. hit rate 1.2% among 310,000. HEK293 KCNK9, FluxOR thallium flux fluorescence; hits give low values;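 active = ratio B-score over 3 SD below the library mean, with starting fluorescence within 5 SD of its mean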;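 also: negative B-score means less thallium flux so channel inhibition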
Target sequence (Q9NPC2 whole entry, looked up, the tested form may be a part): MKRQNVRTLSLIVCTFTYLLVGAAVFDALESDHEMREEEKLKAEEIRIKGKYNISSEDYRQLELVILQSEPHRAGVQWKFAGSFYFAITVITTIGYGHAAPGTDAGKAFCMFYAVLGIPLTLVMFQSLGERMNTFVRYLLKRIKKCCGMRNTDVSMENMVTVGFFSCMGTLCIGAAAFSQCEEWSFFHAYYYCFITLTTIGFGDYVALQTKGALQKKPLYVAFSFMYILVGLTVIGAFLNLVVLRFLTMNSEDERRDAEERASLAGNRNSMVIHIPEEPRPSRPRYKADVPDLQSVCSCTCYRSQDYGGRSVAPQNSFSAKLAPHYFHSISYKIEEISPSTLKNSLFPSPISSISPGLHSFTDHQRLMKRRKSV
Kir21 inh: inhibitors of mouse Kir2.1 inward-rectifier potassium channel | hit rate 0.85% among 310,000 | HEK293-Kir2.1, FluxOR thallium flux fluorescence; hits give low values | B-score at 10 µM | P35561 | AID 1672;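 active = fluorescence ratio B-score at or below minus 3 SD of library scores, with starting-brightness B-score within 2 SD, cut at about -4.2 in these data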;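 also: channel flux triggered by added potassium and thallium sulfate stimulus; B-score of peak minus minimum fluorescence over baseline after thallium stimulus; more negative B-score means stronger Kir2.1 block with less thallium influx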
Target sequence (P35561 whole entry, looked up): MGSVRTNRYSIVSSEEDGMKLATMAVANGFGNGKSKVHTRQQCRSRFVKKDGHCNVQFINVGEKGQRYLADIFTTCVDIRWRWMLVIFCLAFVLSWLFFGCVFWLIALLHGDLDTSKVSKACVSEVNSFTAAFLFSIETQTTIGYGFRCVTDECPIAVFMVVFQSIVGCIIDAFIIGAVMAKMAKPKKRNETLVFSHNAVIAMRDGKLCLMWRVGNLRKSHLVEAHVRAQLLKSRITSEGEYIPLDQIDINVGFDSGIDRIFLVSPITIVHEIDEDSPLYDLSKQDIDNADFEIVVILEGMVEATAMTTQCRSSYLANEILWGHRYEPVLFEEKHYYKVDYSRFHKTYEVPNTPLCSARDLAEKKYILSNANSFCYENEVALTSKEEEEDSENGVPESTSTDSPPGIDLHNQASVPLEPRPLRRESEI
KCNK3 inh: human KCNK3 channel inhibition, primary screen. O14649. CHO-KCNK3 thallium flux, FluxOR fluorescence; hits give low values. B-score at 10 µM. hit rate 0.84% among 340,000. AID 602410;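 active = B-score under library mean minus 4 SD, starting fluorescence ratio at most library mean plus 5 SD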;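 also: more negative B-score means stronger inhibition of thallium flux through KCNK3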
KCNQ1 inh: inhibitors of human KCNQ1 potassium channel; AID 2642; P51787; B-score at 10 µM; hit rate 1.3% among 310,000; CHO-K1 KCNQ1, FluxOR thallium flux fluorescence; hits give high values;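 active = compounds whose thallium flux B-score, printed positive for inhibition, exceeds three library SD while starting fluorescence stays within three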;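 also: channel opened by potassium depolarization with thallium stimulus after 20 min compound exposure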
hERG protect: shields human hERG channel from block by proarrhythmic agents. Q12809. CHO-hERG, FluxOR thallium flux, dofetilide IC70 present. activation (rescue from dofetilide block), less the hit threshold, % at 10 µM. hit rate 0.51% among 310,000;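 active = activation above the mean of controls blocked by dofetilide plus 5 SD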;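 also: thallium influx through hERG after potassium depolarization seen as dye fluorescence rise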
KCNQ1 inh valid: human KCNQ1 channel inhibition, validation assay; hit rate 93% among 1,600; AID 588353; shares compounds with KCNQ1 inh; inhibition, % at 10 µM; KCNQ1 cell line, FluxOR thallium flux fluorescence;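 active = primary screen active, with duplicate mean exceeding buffer control mean plus 3 SD of buffer wells, cut at about 28% in these data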;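 also: 0% = buffer control ratio and 100% = XE991 inhibitor control ratio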
CHO KCNQ1 ctr: KCNQ1 inhibitor counter-screen hit in parental CHO cells | shares compounds with KCNQ1 inh | parental CHO-K1, FluxOR thallium flux fluorescence ratio; hits give low values; zero means no signal rise above baseline | fluorescence ratio (Tl flux) at 10 µM | hit rate 21% among 1,600;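 active = mean of duplicate thallium-flux fluorescence ratios in parental host cells more than 5 SD below the buffer control mean, cut at about 0.38 in these data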;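 also: ratio is peak minus minimum fluorescence divided by baseline fluorescence; actives read low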
KCNQ1 ephys val: blocks human KCNQ1 current in automated patch clamp; hit rate 20% among 490; shares compounds with KCNQ1 inh; calls only at 10 µM; KCNQ1-CHO cells; AID 624120;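 active = KCNQ1 current drop exceeding 3 SD of negative control wells, seen in both duplicate runs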;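 also: steady state current during a 2 s step from -80 to +40 mV; negative values mean current inhibition and positive values mean potentiation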
KCNQ2 inh: KCNQ1 inhibitor that also blocks rat KCNQ2 channel; inhibition, % at 10 µM; hit rate 71% among 1,600; AID 651746; KCNQ2 cells, FluxOR thallium flux fluorescence; shares compounds with KCNQ1 inh;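 active = mean percent inhibition of the KCNQ2 thallium signal more than 5 SD above the buffer-only control wells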;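 also: KCNQ2 expressed in CHO cells; 0% = buffer control wells and 100% = XE-991 inhibitor control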
KCNQ1 KCNE1 spec: KCNQ1 inhibitor that also blocks human KCNQ1/KCNE1 channel | shares compounds with KCNQ1 inh | KCNQ1/KCNE1 cells, FluxOR thallium flux fluorescence | inhibition, % at 10 µM | hit rate 77% among 1,600 | AID 652147;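 active = mean percent inhibition of duplicate wells above the buffer-only control mean plus 3 SD of those controls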;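 also: 0% = buffer only wells and 100% = XE-991 inhibitor control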
KCNK9 inh conf: confirmation of human KCNK9 potassium channel inhibitors. shares compounds with KCNK9 inh. HEK293 KCNK9 cells, FluxOR thallium flux fluorescence. inhibition, % at 10 µM. hit rate 43% among 4,900;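 active = thallium signal inhibited by more than 5 SD of the compound-free buffer control wells, on both duplicate plates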;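 also: 0% = assay buffer control wells without compound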
Kir2-1 spec: mouse Kir2.1 off-target activity of KCNK9 modulators; AID 492993; shares compounds with KCNK9 inh; hit rate 4% among 4,900; Kir2.1 cells, FluxOR thallium flux fluorescence; inhibition, % at 10 µM;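 active = thallium signal drop more than 5 SD beyond the mean of the no-compound control wells, seen in both duplicate plates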;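 also: signal is fluorescence rise after thallium addition divided by baseline fluorescence; plate controls were assay buffer only for no effect and full block by chlorpromazine control for full effect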
HEK293 Tl ctr: non-induced cell nonspecific activity of KCNK9 modulators. shares compounds with KCNK9 inh. non-induced KCNK9-HEK293, FluxOR thallium flux. inhibition, % at 10 µM. hit rate 40% among 4,900;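 active = thallium signal drop beyond 5 SD of the untreated control mean, on both duplicate plates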;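 also: plate controls were buffer only IC0 wells for no effect and SID17386958 at its maximal inhibitory level for full effect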
KCNK3 inh conf: confirmation of human KCNK3 two-pore domain potassium channel inhibitors; CHO-KCNK3 thallium flux, FluxOR fluorescence; 0% buffer, 100% carvedilol maximal block; ratio percent of control, % at 10 µM; hit rate 99% among 2,400; shares compounds with KCNK3 inh;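 active = ratio percent of control, averaged over triplicates, above buffer control mean plus 5 SD, cut at about 64% in these data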;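 also: ratio is the fluorescence rise from min to max over baseline after thallium stimulus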
KCNK3 uninduced: KCNK3 inhibitor counter-screen hit in non-induced cells; thallium flux ratio (lower = more inhibition) at 10 µM; AID 651747; non-induced KCNK3 parental cells, FluxOR thallium flux; hits give low values; hit rate 40% among 2,400; shares compounds with KCNK3 inh;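 active = thallium flux ratio, averaged over three wells, more than 5 SD below the buffer control mean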;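 also: host cells are CHO cells without KCNK3 induction; ratio is peak minus trough fluorescence over baseline then normalized to buffer controls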
Starred values were filed as active, the others as inactive; i = inactive; x = no result given; + = active, no number.

SMILES	KCNQ1 act	KCNK9 inh	Kir21 inh	KCNK3 inh	KCNQ1 inh	hERG protect	KCNQ1 inh valid	CHO KCNQ1 ctr	KCNQ2 inh	KCNQ1 KCNE1 spec	KCNK3 inh conf	KCNK3 uninduced	others
Cc1csc2c(N3CCN(C(=O)c4ccc(C(C)(C)C)cc4)CC3)ncnc12	i	i	0.09	-9.8*	9*	-21	138*	0.3*	137%*	170%*	130*	i
CCC(C)c1ccc(NC(=S)NCc2cccs2)cc1 (centres undefined)	i	i	-1.5	-9.5*	7*	-12	90*	0.51	61%*	95%*	111*	i	KCNQ1 ephys val=+
CCCCc1nc(N2CCN(C(=O)c3ccco3)CC2)c(C#N)c2c1CCCC2	i	-6.8*	-1.3	-9.4*	9*	-15	98*	0.34*	108%*	46%*	120*	i
CCOC(=O)c1cc2c(ccn2C)n1Cc1ccc(Cl)cc1	i	-11*	0.25	-9.7*	6*	-20	110*	0.37*	68%*	116%*	136*	0.13*	KCNK9 inh conf=42%*;Kir2-1 spec=i;HEK293 Tl ctr=37%*
CN(Cc1ccccc1)C(=O)CSc1nc2c(c(C(F)(F)F)n1)CCc1ccccc1-2	i	i	0.56	i	i	-7	x	x	x	x	x	x	KCNK9 inh conf=i;Kir2-1 spec=i;HEK293 Tl ctr=i
O=C(NCC1CC1)C1(C(F)(F)F)CC(CCc2ccccc2)CCCO1 (centres undefined)	i	i	1.1	i	i	-8	x	x	x	x	x	x	KCNK9 inh conf=i;Kir2-1 spec=i;HEK293 Tl ctr=i
CCOC(=O)C1CCCN(Cc2cc(=O)oc3cc(C)c(C)cc23)C1 (centres undefined)	i	i	-2.7	i	i	-19	x	x	x	x	x	x	KCNK9 inh conf=i;Kir2-1 spec=i;HEK293 Tl ctr=i
CC(C)(C)n1nnnc1C(c1ccc(Cl)cc1)N1CCCc2ccccc21 (centres undefined)	i	-11*	0.47	i	6*	-11	82*	0.43	88%*	85%*	131*	0.13*	KCNK9 inh conf=56%*;Kir2-1 spec=i;HEK293 Tl ctr=42%*
CC(C)(C)c1ccc(C(=O)N2CCCC2c2cccs2)cc1 (centres undefined)	i	i	0.32	i	i	-11	x	x	x	x	x	x	KCNK9 inh conf=i;Kir2-1 spec=i;HEK293 Tl ctr=i
CCN1C=C(Cc2ccccc2C)C2=C(C1)C(c1ccccc1C)C(C#N)=C(N)O2 (centres undefined)	i	-6.7*	-0.41	-8.9*	12*	-21	116*	0.32*	105%*	104%*	118*	0.13*
O=C(Cc1cccs1)NCCSc1c(-c2ccc(Cl)cc2)[nH]c2ccccc12	i	-14*	1.2	-14*	19*	-17	134*	0.35*	124%*	186%*	132*	0.15*	KCNK9 inh conf=54%*;Kir2-1 spec=i;HEK293 Tl ctr=32%*
Cc1ccccc1N1CCN(C2CCCN(C(=O)c3csc(C(C)C)n3)C2)CC1 (centres undefined)	i	i	-0.58	i	i	-15	x	x	x	x	x	x	KCNK9 inh conf=i;Kir2-1 spec=i;HEK293 Tl ctr=i
Cc1nn(CCc2nn[nH]n2)c2nc(-c3ccc(Br)cc3)cc(C(F)(F)F)c12	i	i	1.1	i	8*	-6	76*	0.38*	101%*	59%*	x	x	KCNK9 inh conf=i;Kir2-1 spec=i;HEK293 Tl ctr=i
CC(c1cccs1)N(Cc1ccco1)C(=O)Nc1ccc(Cl)c(Cl)c1 (centres undefined)	i	-14*	0.27	-11*	19*	-10	146*	0.35*	116%*	+	122*	0.13*	KCNK9 inh conf=60%*;Kir2-1 spec=i;HEK293 Tl ctr=44%*
O=C(Nc1ccc(OC(F)F)c(Cl)c1)c1cccc(OC(F)F)c1	i	-12*	0.7	-11*	12*	-29	106*	0.52	i	43%*	120*	i	KCNQ1 ephys val=+;KCNK9 inh conf=54%*;Kir2-1 spec=i;HEK293 Tl ctr=i
NS(=O)(=O)c1ccc(CCNC(=O)c2ccc([N+](=O)[O-])s2)cc1	i	i	-1.2	i	i	-3	x	x	x	x	x	x
Cc1ccc(-c2nn(-c3ccccc3)cc2/C=N/n2c(-c3cccs3)n[nH]c2=S)cc1	i	i	0.2	i	i	-8	x	x	x	x	x	x	KCNK9 inh conf=i;Kir2-1 spec=i;HEK293 Tl ctr=i
COc1ccccc1OCCSc1nc2ccccc2n1CC(N)=O	i	i	-0.63	i	i	1	x	x	x	x	x	x
COc1ccccc1C(CNC(=O)CNC(=O)c1ccc(C)c(C)c1)N1CCCC1 (centres undefined)	x	x	x	i	x	x	x	x	x	x	x	x
Cc1ccc2c(c1)C(=C(C#N)C#N)C(=O)N2CCN1CCCCC1	i	i	0.33	i	i	-5	x	x	x	x	x	x
CCOc1ccc(N(C)S(=O)(=O)c2cc(-c3cc(C)no3)ccc2CC)cc1	i	-7.8*	1.2	-13*	13*	-5	98*	0.36*	118%*	138%*	123*	0.14*
Cc1cccc(C(=O)NC(=S)NC(C)c2ccccc2)c1 (centres undefined)	i	i	-1.4	i	i	-9	x	x	x	x	x	x	KCNK9 inh conf=i;Kir2-1 spec=i;HEK293 Tl ctr=i
CC(=O)Nc1sc(C)c(C)c1C(=O)OCC(=O)Nc1ccccc1	x	x	x	i	x	x	x	x	x	x	x	x
COc1cccc(NC(=O)Nc2ccc3c(c2)N(C)C(=O)CS3)c1	i	i	-0.19	-11*	6*	-28	114*	0.36*	114%*	+	119*	i
Cc1cccn2cc(CSc3nnc(Nc4ccc(C(C)C)cc4)s3)nc12	i	i	-0.06	i	i	-5	x	x	x	x	x	x	KCNK9 inh conf=i;Kir2-1 spec=i;HEK293 Tl ctr=i
Cc1cccc2sc(NC(=O)C3c4ccccc4Oc4ccccc43)nc12	i	-10*	-0.49	-10*	13*	-13	112*	0.45	76%*	144%*	130*	0.15*	KCNQ1 ephys val=i;KCNK9 inh conf=44%*;Kir2-1 spec=i;HEK293 Tl ctr=40%*

Screens (PubChem BioAssay)
